Screening data from PubChem.
CSN deneddyl inh = inhibitors of human CSN-mediated cullin deneddylation; Purified CSN, SCF-Nedd8-OG deneddylation, fluorescence polarization; inhibition, % at 12.5 µM; hit rate 0.38% among 360,000; Q92905;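 active means pattern-corrected inhibition above about 35%, with an unprinted fluorescence ratio check between 0.5 and 1.5, limit read from the data, passing the limit was not always enough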;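 further: 0% = enzyme with substrate and 100% = substrate without enzyme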
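Assay system: HEK293T-derived human Csn5 enzyme; quantity: 0.24 nM enzyme; medium: Tris/NaCl/DTT buffer, pH 7.5; also added: substrate SCFSkp2-Nedd8OG, 10 nM; doses: 12.5 µM compound; schedule: 90 min reaction at room temperature; signal: FP; read-out: % inhibition of substrate cleavage by Csn5; benchmarks: substrate-only high control, full reaction low control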
IDE act = IDE (human) activation, cell-based; activation, % at 5.96 µM; hit rate 0.073% among 340,000; P14735; HEK cells, FAbeta-B cleavage, fluorescence polarization; 0% vehicle, 100% cell-free pure enzyme wells; AID 493087;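 active means activation above the mean of all tested compounds plus 3 SD, set per screening campaign, cut at about 17% in these data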
HNF4A DNA FP = change in binding of human HNF4 alpha to DNA; HNF4a-FITC DNA binding, fluorescence polarization, 1 h; activity change, % at 10 µM; hit rate 0.3% among 360,000; in the data active means activity change above about 30%, passing the limit was not always enough
Target sequence (P41235 whole entry, looked up): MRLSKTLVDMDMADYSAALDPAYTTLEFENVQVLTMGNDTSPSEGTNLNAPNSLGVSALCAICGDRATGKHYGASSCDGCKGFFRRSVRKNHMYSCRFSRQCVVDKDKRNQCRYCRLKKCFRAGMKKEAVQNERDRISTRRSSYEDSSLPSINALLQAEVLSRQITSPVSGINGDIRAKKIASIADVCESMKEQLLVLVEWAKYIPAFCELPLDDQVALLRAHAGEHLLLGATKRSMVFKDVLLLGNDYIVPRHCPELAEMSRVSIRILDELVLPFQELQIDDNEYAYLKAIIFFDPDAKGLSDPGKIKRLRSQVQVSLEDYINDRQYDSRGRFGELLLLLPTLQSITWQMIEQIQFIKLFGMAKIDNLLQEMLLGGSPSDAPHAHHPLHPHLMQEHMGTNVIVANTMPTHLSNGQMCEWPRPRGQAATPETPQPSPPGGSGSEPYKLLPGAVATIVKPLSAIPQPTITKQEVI
TPT1 inh = inhibitors of Candida albicans tRNA 2'-phosphotransferase TPT1; recombinant caTPT1, FP RNA substrate dephosphorylation; inhibition, % at 5 µM; hit rate 0.81% among 300,000; AID 1962;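 active means inhibition above the mean of all tested compounds plus 3 SD, set per screening campaign, cut at about 24% in these data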;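 further: plate controls were DMSO alone for no effect and ferristatin control at 100 nM for full effect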
IDE inh = inhibitors of human insulin-degrading enzyme in cells. P14735. AID 434962. HEK cells, FAbetaB cleavage, fluorescence polarization. hit rate 0.41% among 320,000. inhibition, % at 5.59 µM;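 active means percent inhibition above the average of all tested compounds plus 3 SD, set per screening campaign, cut at about 16% in these data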;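 further: IDE supplied by intact live HEK cells; FP after avidin binding of uncleaved biotin substrate so inhibition keeps polarization high; 0% = DMSO wells and 100% = 60 µM reference IDE inhibitor Ii1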
CSN5 deneddyl = Csn5 (human) deneddylation inhibition, single-concentration validation | shares compounds with CSN deneddyl inh | Csn5 deneddylation of SCF-Nedd8OG, fluorescence polarization, 90 min | inhibition, % at 16.6 µM | hit rate 62% among 540; in the data active means inhibition above about 50%;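 further: 0% = DMSO with enzyme and 100% = no enzyme wells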
MMP-2 counter = blocks human MMP-2 in a CSN deneddylation counter-screen | inhibition, % at 16.6 µM | hit rate 33% among 540 | recombinant MMP-2, FRET substrate fluorescence, 60 min | shares compounds with CSN deneddyl inh | AID 720655;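 active means corrected plate-normalized z-score of 5 or more, or -5 or less, or inhibition of 15% or more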;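 further: plate controls were DMSO wells with enzyme for no effect and buffer wells lacking MMP-2 for full effect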
Thrombin cntr = thrombin (bovine) inhibition, counter-screen for CSN hits; shares compounds with CSN deneddyl inh; bovine thrombin cleavage of Ub4-pepOG, fluorescence polarization; inhibition, % at 16.6 µM; hit rate 49% among 540;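 active means inhibition at or above a set limit, with a fluorescence interference ratio between 0.5 and a set maximum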
Active calls of the source: *; / = no result shown. Rows were chosen to be rich in hits. Some 1.4% of all compounds tested hit in one or more screens of this group.

SMILES	CSN deneddyl inh	IDE act	HNF4A DNA FP	TPT1 inh	IDE inh	CSN5 deneddyl	MMP-2 counter	Thrombin cntr
O=C(O)c1ccc(NC(=S)NC(=O)c2ccc(-c3ccc(Br)cc3)o2)cc1	53*	-5	-64	0	-1	67*	16*	16*
CCOC(=O)n1c2ccccc2c(=O)n1CCO	-1	/	6	/	/	/	/	/
Cc1nc2c3cc(F)ccc3n(Cc3ccc(F)cc3)c2s1	6	2	-3	1	1	/	/	/
O=C(O)c1cccc(N2C(=O)/C(=C/c3ccc(SCc4ccc(Cl)cc4)o3)SC2=S)c1	46*	0	99	/	/	/	-3	49*
O=C(N[C@@H]1CC[C@@H](CCNC(=O)C2CCOCC2)O[C@@H]1CO)c1ccncc1	0	/	6	/	/	/	/	/
COc1ccc(-c2cc(NC=O)c3ncc(-c4ccc(C(C)=O)cc4)n3c2)cn1	42*	/	22	/	/	100*	5	3
CCOCCn1c(CN2CCN(c3ccc(F)cc3)CC2)nc2c1c(=O)n(C)c(=O)n2C	-6	-7	1	-5	1	/	/	/
CN1C(=S)N(c2cccnc2)C(=O)/C1=C\c1ccc(N(C)C)cc1	47*	-29	76*	/	/	68*	-10	22*
CC1CC(=O)N(CCc2ccccc2)C(=O)C1	1	5	4	/	/	/	/	/
Nc1c(/C=C2/C=CC(=O)C(O)=C2)c(=O)nc2sc(CC(=O)N3CCCC3)nn12	39*	-12	-2	5	3	25	36*	37*
CCOc1ccccc1CNC(=O)CCC(=O)N1Cc2ccccc2Oc2ncccc21	2	5	-5	-3	-5	/	/	/
Cn1cc(/C=N/NC(=O)c2cc3cc(Br)ccc3o2)c2ccccc21	2	/	1	-3	4	/	/	/
CC(C)(C)NC(=O)C(c1ccncc1)n1c(-c2ccc(C(F)(F)F)cc2)nc2ccccc21 (stereo not drawn)	-2	/	3	/	/	/	/	/
Cc1ccc(S(=O)(=O)N2[C@@H](CO)CO[C@H]2CC(=O)c2ccc(F)cc2)cc1	-1	/	-1	/	/	/	/	/
COc1ccccc1-c1csc(-n2ncc(C#N)c2N)n1	68*	-2	241	7	-1	-6	72*	17*
CCOC(=O)/C(=C\c1ccc(N2CCC(c3ccccc3)=N2)cc1)C(C)=O	38*	-84	22	/	/	20*	-58*	28*
COc1ccc2c3c([nH]c2c1)[C@H]1C[C@H]2[C@H](C[C@@H](O)[C@H](OC)[C@H]2C(=O)O)CN1CC3	0	-1	-3	0	-3	/	/	/
CC1=C(C(=O)OC(C)C)C(c2ccc(Cl)cc2)n2c(sc(=Cc3ccc(OCC(=O)O)cc3)c2=O)=N1 (stereo not drawn)	84*	/	-15	/	/	21	10	26*
COc1ccccc1OCC(=O)N/N=C(\C)c1ccc2ccccc2c1	-3	/	-3	/	/	/	/	/
O=C(O)c1ccc(-n2cccc2/C=N\NC(=O)c2cc3cc(Br)ccc3o2)cc1	43*	-1	-48	2	-3	4	21*	22*
Cc1ccc(-c2cc(C(=O)N/N=C/c3ccc([N+](=O)[O-])o3)c3ccccc3n2)o1	39*	7	-13	/	/	107*	11	-6
CN(C)CCCN(C(=O)c1ccc(S(=O)(=O)N2CCc3ccccc3C2)cc1)c1nc2ccc(F)cc2s1	99*	4	57*	-4	1	-33	-1	-14
Nc1cccc2c1C(=O)N(C(=O)/C=C/c1ccc(F)cc1)C2=O	37*	3	-6	-6	0	69*	9	4
COc1ccc(/C=C2/SC(=S)N(CC(=O)O)C2=O)cc1OCc1ccc(Cl)cc1	6	3	-2	2	-4	/	/	/
O=C(c1ccc2ncsc2c1)N1CCN(c2ccccc2Cl)CC1	1	7	3	0	5	/	/	/
SMILES	CSN deneddyl inh	IDE act	HNF4A DNA FP	TPT1 inh	IDE inh	CSN5 deneddyl	MMP-2 counter	Thrombin cntr
O=C1NC(=S)S/C1=C/c1ccc(N2CCOCC2)o1	118*	-21	115	15	8	100*	-25*	-51
Oc1ccc(C2=Nn3c(nnc3-c3ccco3)SC2)cc1O	38*	7	-3	-4	-3	/	31*	14
NCc1cc2c3c(c1)CCCN3CCC2	63*	1	11	-3	-2	88*	-10	-8
COC(=O)[C@@]12C[C@@H](CC(=O)N3CCN(C(=O)c4ccco4)CC3)C(=O)N(CCc3ccc(OC)c(OC)c3)C1=CCC(C)(C)C2	2	/	1	/	/	/	/	/
COc1ccc(CCN2Cc3c(N)cccc3C2=O)cc1OC	-3	4	4	-1	-3	/	/	/
CN(C)c1ccc(CC(=O)N2CCCCC2c2cc(C(=O)Nc3cccc4c3CCCC4)no2)cc1 (stereo not drawn)	0	/	3	/	/	/	/	/
O=C(N/N=C/c1sc(=O)n(Cc2ccc(Br)cc2)c1Cl)c1ccco1	42*	5	21	15	-8	47	54*	14
COc1ccc(-c2nn(-c3ccccc3)cc2/C=C2/SC(=S)N(Cc3ccco3)C2=O)c(C)c1	4	6	5	-2	-5	/	/	/
Cc1cc(Nc2ccc([N+](=O)[O-])cc2)c2ccccc2n1	5	-3	5	1	1	/	/	/
CC(C)Cn1c(N)c(C(=O)NCC2CCCO2)c2nc3ccccc3nc21 (stereo not drawn)	43*	-1	4	2	-1	103*	-5	-5
O=S(=O)(Nc1c(S(=O)(=O)c2ccccc2)c2nc3ccccc3nc2n1C1CCCCC1)c1ccccc1	58*	1	1	0	7	47	1	1
CCNc1nc(SCC(=O)Nc2ccc(Cl)c(Cl)c2)nc(N2CCOCC2)n1	1	-19	5	2	1	/	/	/
C/C(=N\NC(=O)c1cc(-c2cccc([N+](=O)[O-])c2)n[nH]1)c1ccccc1O	40*	6	-15	1	-3	/	5	1
Oc1ccc(Cl)cc1N=Cc1sc2ccccc2c1Cl	2	-2	4	11	8	/	/	/
CCOC(=O)C1CCCN(C(=O)c2ccc3c(c2)C(C)(C)CCC3(C)C)CC1 (stereo not drawn)	-3	/	1	/	/	/	/	/
CCc1c(C#N)c(SCCC(=O)Nc2ccc(OC)cc2)nc2c1C(=O)CC(C)(C)C2	0	0	0	2	3	/	/	/
COc1cc(/C=C2\SC(=S)N(NC(=O)c3cccc(O)c3)C2=O)ccc1O	50*	-91	47*	/	/	96*	-3	40*
